Measurements from ChEMBL document CHEMBL4325889, “Natural products hybrids: 3,5,4'-Trimethoxystilbene-5,6,7-trimethoxyflavone chimeric analogs as potential cytotoxic agents against diverse human cancer cells” (Eur J Med Chem, 2019).

Assays:
Type in all cases: functional
[1] = tested on: CCRF-CEM; assay: Growth inhibition of human CCRF-CEM cells at 10 uM after 48 hrs by SRB assay relative to control; details: read-out: GI
Method in brief: (§1)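 Screened at the National Cancer Institute by the standard NCI protocol using the sulforhodamine B assay, which measures cellular protein. Single dose of 10 µM. Result is percent growth inhibition; values above 100% mean cell number fell below the initial population. Values are the average of duplicates.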

[2] = tested on: HL-60(TB); assay: Growth inhibition of human HL-60(TB) cells at 10 uM after 48 hrs by SRB assay relative to control; details: HL-60, 48 h, read-out: GI
Method in brief: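 Run at NCI under its standard single-dose protocol against a leukemia cell panel. Cells were exposed to 10 µM; growth was read by sulforhodamine B staining of cellular protein and expressed as % growth inhibition versus untreated control. Values above 100% mean the cell population fell below the starting count (cytocidal). Each value is the average of duplicates.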

[3] = tested on: K562; assay: Growth inhibition of human K562 cells at 10 uM after 48 hrs by SRB assay relative to control; details: K562, 48 h, read-out: GI; method in brief: as §1
[4] = tested on: RPMI-8226; assay: Growth inhibition of human RPMI8226 cells at 10 uM after 48 hrs by SRB assay relative to control; details: RPMI-8226, 48 h, read-out: GI; method in brief: as §1
[5] = tested on: SR; assay: Growth inhibition of human SR cells at 10 uM after 48 hrs by SRB assay relative to control; details: read-out: GI
Method in brief: (§2)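 NCI screen against its human cancer cell line panel by the standard NCI protocol, SRB protein stain. Single dose of 10 μM. Percent growth inhibition versus control; values above 100% mean the cell population fell below the starting number. Each value is the mean of duplicates.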

[6] = tested on: A549; assay: Growth inhibition of human A549 cells at 10 uM after 48 hrs by SRB assay relative to control; details: A549, 48 h, read-out: GI; method in brief: as §1
[7] = tested on: HOP-92; assay: Growth inhibition of human HOP92 cells at 10 uM after 48 hrs by SRB assay relative to control; details: HOP-92, 48 h, read-out: GI; method in brief: as §1
[8] = tested on: NCI-H226; assay: Growth inhibition of human NCI-H226 cells at 10 uM after 48 hrs by SRB assay relative to control; details: NCI-H226, 48 h, read-out: GI; method in brief: as §1
[9] = tested on: NCI-H23; assay: Growth inhibition of human NCI-H23 cells at 10 uM after 48 hrs by SRB assay relative to control; details: NCI-H23, 48 h, read-out: GI; method in brief: as §1
[10] = tested on: NCI-H322M; assay: Growth inhibition of human NCI-H322M cells at 10 uM after 48 hrs by SRB assay relative to control; details: read-out: GI; method in brief: as §1
[11] = tested on: COLO 205; assay: Growth inhibition of human COLO205 cells at 10 uM after 48 hrs by SRB assay relative to control; details: COLO 205, 48 h, read-out: GI; method in brief: as §1
[12] = tested on: HCC 2998; assay: Growth inhibition of human HCC2998 cells at 10 uM after 48 hrs by SRB assay relative to control; details: HCC 2998, 48 h, read-out: GI; method in brief: as §1
[13] = tested on: HCT-116; assay: Growth inhibition of human HCT116 cells at 10 uM after 48 hrs by SRB assay relative to control; details: HCT-116, 48 h, read-out: GI; method in brief: as §1
[14] = tested on: HCT-15; assay: Growth inhibition of human HCT15 cells at 10 uM after 48 hrs by SRB assay relative to control; details: HCT-15, 48 h, read-out: GI; method in brief: as §1
[15] = tested on: SF-295; assay: Growth inhibition of human SF295 cells at 10 uM after 48 hrs by SRB assay relative to control; details: SF-295, 48 h, read-out: GI; method in brief: as §1
[16] = tested on: SF-539; assay: Growth inhibition of human SF539 cells at 10 uM after 48 hrs by SRB assay relative to control; details: SF-539, 48 h, read-out: GI; method in brief: as §1
[17] = tested on: SNB-75; assay: Growth inhibition of human SNB75 cells at 10 uM after 48 hrs by SRB assay relative to control; details: SNB-75, 48 h, read-out: GI; method in brief: as §2
[18] = tested on: U-251; assay: Growth inhibition of human U251 cells at 10 uM after 48 hrs by SRB assay relative to control; details: U-251, 48 h, read-out: GI; method in brief: as §2
[19] = tested on: LOX IMVI; assay: Growth inhibition of human LOXIMVI cells at 10 uM after 48 hrs by SRB assay relative to control; details: read-out: GI; method in brief: as §1
[20] = tested on: Malme-3M; assay: Growth inhibition of human MALME-3M cells at 10 uM after 48 hrs by SRB assay relative to control; details: read-out: GI; method in brief: as §1
[21] = tested on: SK-MEL-2; assay: Growth inhibition of human SK-MEL-2 cells at 10 uM after 48 hrs by SRB assay relative to control; details: SK-MEL-2, 48 h, read-out: GI; method in brief: as §1
[22] = tested on: SK-MEL-28; assay: Growth inhibition of human SK-MEL-28 cells at 10 uM after 48 hrs by SRB assay relative to control; details: SK-MEL-28, 48 h, read-out: GI; method in brief: as §1
[23] = tested on: SK-MEL-5; assay: Growth inhibition of human SK-MEL-5 cells at 10 uM after 48 hrs by SRB assay relative to control; details: SK-MEL-5, 48 h, read-out: GI; method in brief: as §1
[24] = tested on: UACC-257; assay: Growth inhibition of human UACC257 cells at 10 uM after 48 hrs by SRB assay relative to control; details: UACC-257, 48 h, read-out: GI; method in brief: as §2
[25] = tested on: IGROV-1; assay: Growth inhibition of human IGROV1 cells at 10 uM after 48 hrs by SRB assay relative to control; details: IGROV-1, 48 h, read-out: GI; method in brief: as §1
[26] = tested on: NCI/ADR-RES; assay: Growth inhibition of human NCI/ADR-RES cells at 10 uM after 48 hrs by SRB assay relative to control; details: read-out: GI; method in brief: as §1
[27] = tested on: 786-0; assay: Growth inhibition of human 786-0 cells at 10 uM after 48 hrs by SRB assay relative to control; details: 786-0, 48 h, read-out: GI; method in brief: as §1
[28] = tested on: RXF 393; assay: Growth inhibition of human RXF393 cells at 10 uM after 48 hrs by SRB assay relative to control; details: RXF 393, 48 h, read-out: GI; method in brief: as §1
[29] = tested on: SN12C; assay: Growth inhibition of human SN12C cells at 10 uM after 48 hrs by SRB assay relative to control; details: read-out: GI; method in brief: as §1
[30] = tested on: TK-10; assay: Growth inhibition of human TK10 cells at 10 uM after 48 hrs by SRB assay relative to control; details: TK-10, 48 h, read-out: GI; method in brief: as §2
[31] = tested on: DU-145; assay: Growth inhibition of human DU145 cells at 10 uM after 48 hrs by SRB assay relative to control; details: DU-145, 48 h, read-out: GI; method in brief: as §1
[32] = tested on: MCF7; assay: Growth inhibition of human MCF7 cells at 10 uM after 48 hrs by SRB assay relative to control; details: MCF7, 48 h, read-out: GI; method in brief: as §1
[33] = tested on: Hs-578T; assay: Growth inhibition of human Hs 578T cells at 10 uM after 48 hrs by SRB assay relative to control; details: read-out: GI; method in brief: as §1
[34] = tested on: MDA-MB-468; assay: Growth inhibition of human MDA-MB-468 cells at 10 uM after 48 hrs by SRB assay relative to control; details: MDA-MB-468, 48 h, read-out: GI; method in brief: as §1

| Compound | inhibition of growth at 10 µM [1] | inhibition of growth at 10 µM [2] | inhibition of growth at 10 µM [3] | inhibition of growth at 10 µM [4] | inhibition of growth at 10 µM [5] | inhibition of growth at 10 µM [6] | inhibition of growth at 10 µM [7] | inhibition of growth at 10 µM [8] | inhibition of growth at 10 µM [9] | inhibition of growth at 10 µM [10] | inhibition of growth at 10 µM [11] | inhibition of growth at 10 µM [12] | inhibition of growth at 10 µM [13] | inhibition of growth at 10 µM [14] | inhibition of growth at 10 µM [15] | inhibition of growth at 10 µM [16] | inhibition of growth at 10 µM [17] | inhibition of growth at 10 µM [18] | inhibition of growth at 10 µM [19] | inhibition of growth at 10 µM [20] | also measured |
| --- | --- | --- | --- | --- | --- | --- | --- | --- | --- | --- | --- | --- | --- | --- | --- | --- | --- | --- | --- | --- | --- |
| COc1cccc(NC(=O)c2cccc(-c3cc(=O)c4c(OC)c(OC)c(OC)cc4o3)c2)c1 | 59.5% | 31.3% | 59.7% | 83% | 58.1% | 37.2% | 58.1% | 36.7% | 36.9% | 19.9% | 31.7% | 12.2% | 39.3% | 45.3% | 29.2% | 22.5% | 10.2% | 37.9% | 50.1% | 15.2% | inhibition of growth at 10 µM [21]: 24.3%; inhibition of growth at 10 µM [22]: 26.6%; inhibition of growth at 10 µM [23]: 36.1%; inhibition of growth at 10 µM [24]: 7.62%; inhibition of growth at 10 µM [25]: 46.7%; inhibition of growth at 10 µM [26]: 35.2%; inhibition of growth at 10 µM [27]: 31.1%; inhibition of growth at 10 µM [28]: 52.1%; inhibition of growth at 10 µM [29]: 37.7%; inhibition of growth at 10 µM [30]: 21.2%; inhibition of growth at 10 µM [31]: 28.2%; inhibition of growth at 10 µM [32]: 12.3%; inhibition of growth at 10 µM [33]: 53.8%; inhibition of growth at 10 µM [34]: 21% |
| COc1ccccc1NC(=O)c1cccc(-c2cc(=O)c3c(O)c(OC)c(OC)cc3o2)c1 | 39.8% | 9.41% | 22.1% | 45.4% | 21.5% | 18.5% | 15.8% | 23.9% | 13.9% | 1.56% | -7.01% | -2.45% | 14.5% | 13% | 10.8% | 6.01% | 13% | -0.16% | 16.7% | 5.55% | inhibition of growth at 10 µM [21]: 14.1%; inhibition of growth at 10 µM [22]: 5.62%; inhibition of growth at 10 µM [23]: 3.77%; inhibition of growth at 10 µM [24]: 1.19%; inhibition of growth at 10 µM [25]: -5.97%; inhibition of growth at 10 µM [26]: 19.8%; inhibition of growth at 10 µM [27]: 9.66%; inhibition of growth at 10 µM [28]: 21.8%; inhibition of growth at 10 µM [29]: 5.99%; inhibition of growth at 10 µM [30]: 14.1%; inhibition of growth at 10 µM [31]: 5.49%; inhibition of growth at 10 µM [32]: 7.54%; inhibition of growth at 10 µM [33]: 3.9%; inhibition of growth at 10 µM [34]: 9.38% |
